STAT3 activator – STAT3 signaling activation; U3A cells, IL-6 STAT3-luciferase reporter, luminescence; 100% = signal with IL-6 EC80 alone; activation (% of control), % at 5.6 µM; actives 0.91% (n = 190,000); AID 871;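 active means activation above the screen-wide mean of compound activation plus 3 SD, cut at about 130% in these data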;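 further: 0% = background luminescence of wells with medium and substrate only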
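Detection: reporter luminescence signal / Assay system: STAT1-lacking human U3A cells, STAT3 luciferase reporter / Incubation: compound pre-incubation 1 h before IL-6, then 6 h stimulation at 37 °C / Control set: IL-6-only high control / Read-out: % activation relative to IL-6 control / Probe or stimulus: Interleukin-6, 33 ng/mL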
STAT1 activator – STAT1 signaling activation. NIH 3T3 STAT1-luciferase reporter, IFN-gamma, luminescence; 100% = IFN-gamma alone, no compound. activation (% of control), % at 5.5 µM. actives 2.6% (n = 200,000);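 active means activation above the screen-wide mean activation plus 3 SD, cut at about 130% in these data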;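 further: raw ratio to IFN-gamma control signal so 100% means no change and 0% no light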
STAT3 inh-1 – inhibitors of IL-6 induced STAT3 signaling | U3A cells, IL-6 STAT3-luciferase reporter, luminescence; host cell line lacks STAT1 | inhibition, % at 5.5 µM | actives 0.89% (n = 190,000) | AID 862;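 active means inhibition above the mean inhibition across all screened compounds plus 3 SD, cut at about 44% in these data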;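 further: 0% = DMSO only wells and 100% = 100 µM nifuroxazide control wells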
STAT1 inh – reduces IFN-gamma driven STAT1 reporter signal; inhibition, % at 5.5 µM; actives 0.35% (n = 200,000); NIH 3T3 STAT1-luciferase reporter, luminescence;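 active means inhibition above a set limit, the mean inhibition across all tested compounds plus 3 SD, cut at about 34% in these data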;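 further: 0% = IFN-gamma with DMSO and 100% = IFN-gamma with 300 µM nifuroxazide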
STAT3 inh-2 – confirmation of STAT3 signaling inhibitors | shares compounds with STAT3 inh-1 | U3A cells, IL-6 STAT3 luciferase reporter, luminescence; cell line lacks STAT1 | inhibition, % at 5.7 µM | actives 45% (n = 1,200) | AID 1265;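 active means inhibition above the hit cutoff computed for the primary STAT3 screen, cut at about 44% in these data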;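 further: 0% = IL-6 plus DMSO and 100% = IL-6 plus nifuroxazide control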
NFkB inh STAT3ct – inhibits NF-kappaB, counter-screen to STAT3 inhibitors. shares compounds with STAT3 inh-1. HEK293T NF-kB luciferase reporter, TNF-alpha induced. inhibition, % at 5.7 µM. actives 36% (n = 1,200). AID 1308;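 active means inhibition above the mean of solvent-only control wells plus 3 SD, cutoff set per campaign, cut at about 13% in these data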;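 further: 0% = TNF-alpha with DMSO and 100% = TNF-alpha with MG high control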
STAT1 inh STAT3c – STAT1 inhibition in STAT3 inhibitor counter-screen | inhibition, % at 5.7 µM | actives 27% (n = 1,200) | AID 1317 | shares compounds with STAT3 inh-1 | NIH 3T3 STAT1-luciferase reporter, IFN-gamma induced, luminescence;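 active means inhibition above the mean plus 3 SD of solvent-only control wells, limit set per screening run, cut at about 16% in these data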;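 further: 0% = DMSO with IFN-gamma and 100% = nifuroxazide control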
The depositor's hits bear a star; . = no result given. The list is not random: actives were taken first. Their share in the collection is about 4.3%.

SMILES	STAT3 activator	STAT1 activator	STAT3 inh-1	STAT1 inh	STAT3 inh-2	NFkB inh STAT3ct	STAT1 inh STAT3c
O=S(=O)(c1ccc(N2CCCC2)cc1)C(F)(F)F	66	96	44*	7	10	-8	-9
Cc1sc2ncnc(NCC3COc4ccccc4O3)c2c1C (stereo unspecified)	36	76	74*	27	83*	32*	23*
COc1ccc(-c2nc3ccccc3s2)cc1O	25	91	92*	10	53*	1	-16
O=C(Nc1ccc(N2CCN(C(=O)c3ccccc3)CC2)cc1)c1cc2ccccc2o1	50	100	63*	0	59*	14*	-5
O=C(CNC1CCCCC1)Nc1cc(S(=O)(=O)N2CCOCC2)ccc1Cl	97	90	4	11	.	.	.
Cc1ccc(C(=O)Nc2nc3ccc(S(C)(=O)=O)cc3s2)o1	93	121	11	-22	.	.	.
O=C(Nc1nc(-c2ccccc2)cs1)c1ccc(N2CCOCC2)c([N+](=O)[O-])c1	38	86	72*	15	77*	23*	16*
COc1ccc(-c2nsc3c(N4CCCCC4)ncnc23)cc1	20	78	102*	25	75*	60*	16
Cc1cccc(NC(=S)NCc2ccco2)c1C	108	109	-7	-10	.	.	.
Cc1ccc(S(=O)(=O)NCc2ccncc2)cc1	44	79	68*	23	38	21*	25*
Cn1ncc2c(NNC(=O)C3CCCCC3)ncnc21	100	98	8	2	.	.	.
C[C@H]1O[C@@H](O[C@H]2[C@@H](O)C[C@H](O[C@H]3[C@@H](O)C[C@H](O[C@H]4CC[C@@]5(C)[C@H](CC[C@@H]6[C@@H]5C[C@@H](O)[C@]5(C)[C@@H](C7=CC(=O)OC7)CC[C@]65O)C4)O[C@@H]3C)O[C@@H]2C)C[C@H](O)[C@@H]1O	25	126	87*	-29	82*	-7	-16
FC(F)(F)c1cccc(-c2ccc(-c3csnn3)o2)c1	84	108	23	-8	.	.	.
Nc1nnc(-c2ccccc2[N+](=O)[O-])o1	96	109	8	-12	.	.	.
CCN(CC)c1ccc(C=NCCc2ccc(S(N)(=O)=O)cc2)cc1	105	101	2	-1	.	.	.
COc1cccc(OCc2nc3c4cnn(-c5ccccc5)c4ncn3n2)c1	89	99	16	1	.	.	.
CCOc1ccc(-c2noc(CCC(=O)O)n2)cc1	55	79	59*	23	40	24*	10
COc1ccc(C(=O)Nc2ccc3c(c2)OCCO3)cc1	48	92	66*	9	12	-19	-90
FC(F)(F)c1ccc(N2CCN(c3cc(-c4ccccc4)nc4ncnn34)CC2)nc1	65	85	48*	16	46*	15*	27*
COc1ccc(NS(=O)(=O)c2cc(N/C(=N\S(=O)(=O)c3ccccc3)c3ccc(F)cc3)ccc2Cl)cc1	109	103	-10	-4	.	.	.
O=C(Nc1ccccn1)c1ccco1	102	114	2	-16	.	.	.
COCCOc1cc(NC(=O)CS(=O)(=O)CC(=O)N(C)C)c(Cl)cc1Cl	100	104	5	-7	.	.	.
Cc1nc(NC(=O)C(C)Oc2cccc(Cl)c2)sc1C(=O)N(C)C (stereo unspecified)	97	101	2	-1	.	.	.
O=C(O)/C=C/c1cnn(-c2ccccc2)c1	66	74	45*	29	13	-14	-29
O=C(Nc1ccc(NC(=O)C2CCCCC2)cn1)c1ccco1	48	140*	62*	-44	30	-23	-62
SMILES	STAT3 activator	STAT1 activator	STAT3 inh-1	STAT1 inh	STAT3 inh-2	NFkB inh STAT3ct	STAT1 inh STAT3c
Cc1csc(NC(=O)C(NC(=O)c2ccccc2F)C(C)C)n1 (stereo unspecified)	103	95	5	5	.	.	.
CCOC(=O)/C=C1\SCC(=O)N1CC(=O)NC(C)c1ccc(F)cc1 (stereo unspecified)	100	95	-1	6	.	.	.
O=C(Nc1ccc(NC(=O)C2CC2)nc1)c1ccccn1	71	100	40	-1	.	.	.
COc1ccc(-c2nc3ccccc3[nH]2)cc1	50	86	60*	15	37	2	-45
CCc1nnc(NC(=O)c2ccc(OC)cc2OC)s1	57	143*	49*	-47	13	-28	-118
O=C(c1cc(-c2ccc(F)cc2)on1)N1CCCC1	66	121	46*	-23	10	-34	-84
O=C(COc1ccc2ccccc2c1)Nc1ccncc1	63	95	45*	3	44*	-8	-3
COc1cc(/C=N/Nc2ccc(C(F)(F)F)cn2)ccc1O	85	120	25	-22	.	.	.
COc1ccc(-c2cc(=O)c3cc(OC)ccc3o2)cc1	42	122	73*	-25	53*	31*	-47
Cc1ccc(CN=C2Nc3ccccc3CS2)cc1	57	102	59*	-2	-4	-27	-100
O=C(O)COc1ccc(-c2nccc(-c3ccccn3)n2)cc1	64	86	47*	15	38	15*	0
CCCCOc1ccc(C(=O)Nc2ccncc2)cc1	36	84	79*	18	79*	4	14
Fc1ccc(CSc2nnc(-c3cccs3)o2)cc1	99	118	4	-20	.	.	.
CCOC(=S)SCC(=O)N1CCc2cc(OC)ccc2C1C1C(=O)CCCC1=O (stereo unspecified)	102	91	-8	10	.	.	.
Cc1cc(C)n2nc(SCCCC(=O)c3ccc(F)cc3)nc2n1	101	99	4	0	.	.	.
Cc1ccc(NC2=Nc3ccccc3CC2)cc1	67	95	44*	5	32	-10	-62
COCCN1C(=O)CS/C1=C(/C#N)C(=O)NCc1ccco1	106	101	-5	-1	.	.	.
Clc1ccccc1Nc1nnc(-c2ccncc2)s1	50	131*	60*	-35	36	20*	-73
CC(C)(C)C(=O)COc1ccccc1[N+](=O)[O-]	103	94	6	6	.	.	.

Assay outcomes deposited in PubChem by The Scripps Research Institute Molecular Screening Center.
